Laboratory results reported in ChEMBL document CHEMBL1144696, “Overcoming drug resistance to heme-targeted antimalarials by systematic side chain variation of 7-chloro-4-aminoquinolines” (J Med Chem, 2008).
pIC50: −log10 of the molar value.

What was measured:
Plasmodium falciparum [1] = assay: Antiplasmodial activity against chloroquine-sensitive Plasmodium falciparum GCO3 after 72 hrs by SYBR green 1 assay; format: functional, organism-based; details: GCO3, 72 h
Procedure, shortened: (§1)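 P. falciparum growth inhibition measured by SYBR Green I intercalation. Each strain was tested separately. IC50 calculated from triplicate experiments. Values are averages of two separate determinations, each run in triplicate.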

Plasmodium falciparum [2] = assay: Selectivity for chloroquine-resistant Plasmodium falciparum Dd2 over chloroquine-sensitive Plasmodium falciparum HB3 as IC50 ratio by SYBR green assay; format: functional
Procedure, shortened: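 Selectivity index is IC50 for Dd2 divided by IC50 for HB3. Both IC50s come from the SYBR Green I assay, averaging two determinations each run in triplicate.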

Plasmodium falciparum [3] = assay: Antiplasmodial activity against chloroquine-resistant Plasmodium falciparum FCB after 72 hrs by SYBR green 1 assay; format: functional, organism-based; procedure, shortened: as §1
Plasmodium falciparum [4] = assay: Antiplasmodial activity against chloroquine-resistant Plasmodium falciparum Dd2 after 72 hrs by SYBR green 1 assay; format: functional, organism-based; details: Dd2, 72 h; procedure, shortened: as §1
Plasmodium falciparum [5] = assay: Selectivity index for chloroquine-resistant Plasmodium falciparum FCB to chloroquine-sensitive Plasmodium falciparum GCO3 by SYBR green IC50 ratio; format: functional
Plasmodium falciparum [6] = assay: Antiplasmodial activity against chloroquine-sensitive Plasmodium falciparum HB3 after 72 hrs by SYBR green 1 assay; format: functional, organism-based; details: HB3, 72 h; procedure, shortened: as §1

Structure (SMILES) | pIC50 (Plasmodium falciparum [1]) | Ratio IC50 (Plasmodium falciparum [2]) | pIC50 (Plasmodium falciparum [3]) | pIC50 (Plasmodium falciparum [4]) | Ratio IC50 (Plasmodium falciparum [5]) | pIC50 (Plasmodium falciparum [6])
CCN(CC)CCCNCCCCNc1ccnc2cc(Cl)ccc12 | 6.86 | 2.34 | 6.72 | 6.77 | 1.36 | 7.14
CC(C)NC1CCC(Nc2ccnc3cc(Cl)ccc23)CC1 (centres undefined) | 7.71 | 2.42 | 7.18 | 7.12 | 3.89 | 7.50
CCN(CC)CCCNCCCCCCNc1ccnc2cc(Cl)ccc12 | 6.89 | 3.25 | 6.67 | 6.57 | 1.67 | 7.08
CC(C)N(CCCCN(CCCCN(C(C)C)C(C)C)c1ccnc2cc(Cl)ccc12)C(C)C | 5.82 | 1.94 | 5.65 | 5.59 | 1.47 | 5.88
CCN(CC)CCCNCCCNc1ccnc2cc(Cl)ccc12 | 7.19 | 2.06 | 7.13 | 7.25 | 1.14 | 7.56
CCN(CC)C1CCC(Nc2ccnc3cc(Cl)ccc23)CC1 (centres undefined) | 7.49 | 2.03 | 7.24 | 7.29 | 1.8 | 7.59
CCN(CC)CCCN(CC)CCCCCCNc1ccnc2cc(Cl)ccc12 | 6.76 | 4.36 | 6.58 | 6.56 | 1.5 | 7.20
CC(C)NC1CCCC(Nc2ccnc3cc(Cl)ccc23)C1 (centres undefined) | 7.58 | 2.74 | 6.96 | 7.12 | 4.21 | 7.56
CCN(CC)CCCN(CC)CCCCCNc1ccnc2cc(Cl)ccc12 | 7.26 | 2.76 | 7.18 | 7.36 | 1.21 | 7.80
CCN(CC)CCCN(CCCN(CC)CC)c1ccnc2cc(Cl)ccc12 | 7.02 | 0.68 | 6.73 | 6.89 | 1.92 | 6.73
CCN(CC)CCCNCCCCCNc1ccnc2cc(Cl)ccc12 | 7.16 | 2.25 | 7.01 | 6.99 | 1.42 | 7.34
CCN(CC)CCCN(CC)CCNc1ccnc2cc(Cl)ccc12 | 7.42 |  | 7.28 | 7.51 |  | 7.56
CCN(CC)CCCNCCNc1ccnc2cc(Cl)ccc12 | 6.93 |  | 6.84 | 6.89 |  | 7.53
CC(C)N(CCCN(CCCN(C(C)C)C(C)C)c1ccnc2cc(Cl)ccc12)C(C)C | 7.37 | 2.26 | 6.98 | 7.00 | 2.45 | 7.36
CCN(CC)CCCN(CC)CCCNc1ccnc2cc(Cl)ccc12 | 7.56 | 1.33 | 7.31 | 7.55 | 1.78 | 7.67
CCN(CC)CCCCN(CCCCN(CC)CC)c1ccnc2cc(Cl)ccc12 | 6.29 | 1.23 | 5.97 | 6.05 | 2.05 | 6.15
CCN(CC)CCCN(CC)CCCCNc1ccnc2cc(Cl)ccc12 | 7.06 | 3.52 | 6.81 | 7.07 | 1.78 | 7.62
CCN(CC)C1CCCC(Nc2ccnc3cc(Cl)ccc23)C1 (centres undefined) | 7.39 | 3.04 | 6.95 | 7.10 | 2.78 | 7.58
